From ChEMBL document CHEMBL2331169, “Search for α3β₂/₃γ2 subtype selective ligands that are stable on human liver microsomes” (Bioorg Med Chem, 2013)
Active and inactive are the calls of the source. The rule behind the calls is not given here.

test system: not listed separately; assay: Metabolic stability in heat inactivated human liver microsomes assessed as compound remaining at 10 uM measured at 60 mins by LC-MS/MS analysis relative to control; format: ADME, Microsome; conditions: read-out: Stability
In short: (§1)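 Control incubation with heat-inactivated human liver microsomes (0.5 mg protein/ml) in 100 mM phosphate pH 7.4, 37 °C, sampled at 0 and 60 min. Samples quenched in acetonitrile with internal standard and analysed by LC-MS/MS. Percent remaining is the peak-area ratio relative to 0 min ×100; duplicates.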

Compound | remaining at 1 h, 10 µM [%]
C#Cc1ccc2c(c1)C(c1ccccn1)=NCc1c(C(=O)O)ncn1-2 | 88.3
C#Cc1ccc2c(c1)C(c1ccccn1)=NCc1c(C(=O)OCC)ncn1-2 | 95.4
C#Cc1ccc2c(c1)C(c1ccccc1F)=NCc1c(C(=O)OCC)ncn1-2 | 110
C#Cc1ccc2c(c1)C(c1ccccc1)=NCc1c(-c3nc(C(C)C)no3)ncn1-2 | 119

test system: Rattus norvegicus; assay: Sedative activity in rat assessed as reduction of D-amphetamine sulfate-induced locomotion at 10 to 100 mg/kg, ip administered 20 mins prior to testing measured for 90 mins relative to vehicle-treated control; format: functional, organism-based; conditions: not given
In short: (§2)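 Rats kept ≥10 days on a reversed light/dark cycle. Drug or saline (2 ml/kg) given i.p. 20 min before an open-field arena; spontaneous x–y locomotion recorded 30 min by beam breaks. D-amphetamine sulfate 0.5 mg/kg i.p. then given, and locomotion recorded a further 90 min.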

Compound | Activity
C#Cc1ccc2c(c1)C(c1ccccc1)=NCc1c(-c3nc(C(C)C)no3)ncn1-2 | inactive

test system: not listed separately; assay: Metabolic stability in human liver microsomes assessed as compound remaining at 1 uM measured at 15 mins by LC-MS/MS analysis relative to control; format: ADME, Microsome; conditions: read-out: Stability
In short: (§3)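 Pooled human liver microsomes (150 donors, 0.5 mg protein/ml) with 2.5 mM NADPH and 3.3 mM MgCl2 in 100 mM phosphate pH 7.4, 0.1% DMSO final, 37 °C, reaction started with microsomes. Aliquots quenched in cold acetonitrile with internal standard; LC-MS/MS in positive-ion ESI MRM mode. Percent remaining is analyte/internal-standard peak-area ratio versus 0 min ×100; duplicates.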

Compound | remaining at 0.25 h, 1 µM [%]
C#Cc1ccc2c(c1)C(c1ccccn1)=NCc1c(C(=O)O)ncn1-2 | 102
C#Cc1ccc2c(c1)C(c1ccccn1)=NCc1c(C(=O)OCC)ncn1-2 | 106
C#Cc1ccc2c(c1)C(c1ccccc1F)=NCc1c(C(=O)OCC)ncn1-2 | 13.5
C#Cc1ccc2c(c1)C(c1ccccc1)=NCc1c(-c3nc(C(C)C)no3)ncn1-2 | 100

test system: not listed separately; assay: Metabolic stability in human liver microsomes assessed as compound remaining at 10 uM measured at 15 mins by LC-MS/MS analysis relative to control; format: ADME, Microsome; conditions: read-out: Stability; in short: as §3

Compound | remaining at 0.25 h, 10 µM [%]
C#Cc1ccc2c(c1)C(c1ccccn1)=NCc1c(C(=O)O)ncn1-2 | 91.4
C#Cc1ccc2c(c1)C(c1ccccn1)=NCc1c(C(=O)OCC)ncn1-2 | 103
C#Cc1ccc2c(c1)C(c1ccccc1F)=NCc1c(C(=O)OCC)ncn1-2 | 20
C#Cc1ccc2c(c1)C(c1ccccc1)=NCc1c(-c3nc(C(C)C)no3)ncn1-2 | 109

test system: Rattus norvegicus; assay: Sedative activity in rat assessed as reduction of D-amphetamine sulfate-induced locomotion at 3 mg/kg, ip administered 20 mins prior to testing measured for 90 mins relative to vehicle-treated control; format: functional, organism-based; design: dose 3 mg/kg; conditions: not given; in short: as §2

Compound | Activity
CN1C(=O)CN=C(c2ccccc2)c2cc(Cl)ccc21 | Active

molecular target: T1, GABA A receptor alpha-5/beta-3/gamma-2 (Rattus norvegicus) (UniProt P18508+P19969+P63079); assay: Agonist activity at rat GABAA alpha5beta3gamma2 receptor expressed in Xenopus oocytes assessed as stimulation of GABA-induced chloride current at 100 nM incubated 30 secs prior to GABA induction measured after 15 mins by two-electrode voltage clamp assay relative to control; format: cell-based; conditions: Oocyte
In short: (§4)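 Rat GABAA β3 and γ2 cDNAs plus α1, α2, α3 or α5 cDNA injected into Xenopus oocytes; follicle layers removed 36 h later. Two-electrode recording with […]-filled electrodes; oocytes perfused with Ringer (90 mM NaCl, 5 mM HEPES pH 7.4, 1 mM MgCl2, KCl, CaCl2) switched to GABA at EC3 with drug (0.1% DMSO final). Mean ± SEM, 3–4 oocytes, ≥2 batches.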

Compound | Activity [%]
C#Cc1ccc2c(c1)C(c1ccccc1F)=NCc1c(-c3nc(C(C)C)no3)ncn1-2 | 239
C#Cc1ccc2c(c1)C(c1ccccc1)=NCc1c(-c3nc(C(C)C)no3)ncn1-2 | 175

molecular target: T2, GABA-A receptor; alpha-1/beta-2/gamma-2 (Rattus norvegicus) (UniProt P18508+P62813+P63138); assay: Agonist activity at rat GABAA alpha1beta3gamma2 receptor expressed in Xenopus oocytes assessed as stimulation of GABA-induced chloride current at 100 nM incubated 30 secs prior to GABA induction measured after 15 mins by two-electrode voltage clamp assay relative to control; format: cell-based; conditions: Oocyte; in short: as §4

Compound | Activity [%]
C#Cc1ccc2c(c1)C(c1ccccc1F)=NCc1c(-c3nc(C(C)C)no3)ncn1-2 | 140
C#Cc1ccc2c(c1)C(c1ccccc1)=NCc1c(-c3nc(C(C)C)no3)ncn1-2 | 107

test system: not listed separately; assay: Metabolic stability in human liver microsomes assessed as compound remaining at 1 uM measured at 30 mins by LC-MS/MS analysis relative to control; format: ADME, Microsome; conditions: liver microsomes, read-out: Stability; in short: as §3

Compound | remaining at 0.5 h, 1 µM [%]
C#Cc1ccc2c(c1)C(c1ccccn1)=NCc1c(C(=O)O)ncn1-2 | 105
C#Cc1ccc2c(c1)C(c1ccccn1)=NCc1c(C(=O)OCC)ncn1-2 | 95.6
C#Cc1ccc2c(c1)C(c1ccccc1F)=NCc1c(C(=O)OCC)ncn1-2 | 2.2
C#Cc1ccc2c(c1)C(c1ccccc1)=NCc1c(-c3nc(C(C)C)no3)ncn1-2 | 110

test system: not listed separately; assay: Metabolic stability in human liver microsomes assessed as compound remaining at 1 uM measured at 60 mins by LC-MS/MS analysis relative to control; format: ADME, Microsome; conditions: liver microsomes, read-out: Stability; in short: as §3

Compound | remaining at 1 h, 1 µM [%]
C#Cc1ccc2c(c1)C(c1ccccn1)=NCc1c(C(=O)O)ncn1-2 | 110
C#Cc1ccc2c(c1)C(c1ccccn1)=NCc1c(C(=O)OCC)ncn1-2 | 80.2
C#Cc1ccc2c(c1)C(c1ccccc1F)=NCc1c(C(=O)OCC)ncn1-2 | 0.3
C#Cc1ccc2c(c1)C(c1ccccc1)=NCc1c(-c3nc(C(C)C)no3)ncn1-2 | 90.8

test system: Rattus norvegicus; assay: Anxiolytic activity in rat assessed as increase in time spent in lighted area at 10 to 100 mg/kg, ip administered 20 mins prior to testing measured for 30 mins by light/dark cycle test relative to vehicle-treated control; format: functional, organism-based; conditions: not given

Compound | Activity
C#Cc1ccc2c(c1)C(c1ccccc1)=NCc1c(-c3nc(C(C)C)no3)ncn1-2 | Active

test system: not listed separately; assay: (§5) Metabolic stability in heat inactivated human liver microsomes assessed as compound remaining at 1 uM measured at 60 mins by LC-MS/MS analysis relative to control; format: ADME, Microsome; conditions: heat-inactivated liver microsomes, read-out: Stability; in short: as §1

Compound | remaining at 1 h, 1 µM [%]
C#Cc1ccc2c(c1)C(c1ccccn1)=NCc1c(C(=O)O)ncn1-2 | 97
C#Cc1ccc2c(c1)C(c1ccccn1)=NCc1c(C(=O)OCC)ncn1-2 | 93.8
C#Cc1ccc2c(c1)C(c1ccccc1F)=NCc1c(C(=O)OCC)ncn1-2 | 102

test system: Liver microsomes; assay: as §5; format: ADME, Microsome; conditions: microsomes, 1 h, 1 µM; in short: as §1

Compound | Stability [%]
C#Cc1ccc2c(c1)C(c1ccccc1)=NCc1c(-c3nc(C(C)C)no3)ncn1-2 | 137.5

test system: not listed separately; assay: Metabolic stability in human liver microsomes assessed as compound remaining at 10 uM measured at 60 mins by LC-MS/MS analysis relative to control; format: ADME, Microsome; conditions: read-out: Stability; in short: as §3

Compound | remaining at 1 h, 10 µM [%]
C#Cc1ccc2c(c1)C(c1ccccn1)=NCc1c(C(=O)O)ncn1-2 | 85.9
C#Cc1ccc2c(c1)C(c1ccccn1)=NCc1c(C(=O)OCC)ncn1-2 | 76.1
C#Cc1ccc2c(c1)C(c1ccccc1F)=NCc1c(C(=O)OCC)ncn1-2 | 0.6
C#Cc1ccc2c(c1)C(c1ccccc1)=NCc1c(-c3nc(C(C)C)no3)ncn1-2 | 96.6

molecular target: T2, GABA-A receptor; alpha-1/beta-2/gamma-2 (Rattus norvegicus); assay: Agonist activity at rat GABAA alpha1beta3gamma2 receptor expressed in Xenopus oocytes assessed as stimulation of GABA-induced chloride current at 1 uM incubated 30 secs prior to GABA induction measured after 15 mins by two-electrode voltage clamp assay relative to control; format: cell-based; conditions: Oocyte; in short: as §4

Compound | Activity [%]
C#Cc1ccc2c(c1)C(c1ccccc1F)=NCc1c(-c3nc(C(C)C)no3)ncn1-2 | 234
C#Cc1ccc2c(c1)C(c1ccccc1)=NCc1c(-c3nc(C(C)C)no3)ncn1-2 | 150

test system: Rattus norvegicus; assay: Anxiolytic activity in rat assessed as increase in time spent in lighted area at 3 mg/kg, ip administered 20 mins prior to testing measured for 30 mins by light/dark cycle test relative to vehicle-treated control; format: functional, organism-based; design: dose 3 mg/kg; conditions: not given

Compound | Activity
CN1C(=O)CN=C(c2ccccc2)c2cc(Cl)ccc21 | Active

test system: not listed separately; assay: Metabolic stability in human liver microsomes assessed as compound remaining at 10 uM measured at 30 mins by LC-MS/MS analysis relative to control; format: ADME, Microsome; conditions: read-out: Stability; in short: as §3

Compound | remaining at 0.5 h, 10 µM [%]
C#Cc1ccc2c(c1)C(c1ccccn1)=NCc1c(C(=O)O)ncn1-2 | 86.1
C#Cc1ccc2c(c1)C(c1ccccn1)=NCc1c(C(=O)OCC)ncn1-2 | 90.4
C#Cc1ccc2c(c1)C(c1ccccc1F)=NCc1c(C(=O)OCC)ncn1-2 | 3.6
C#Cc1ccc2c(c1)C(c1ccccc1)=NCc1c(-c3nc(C(C)C)no3)ncn1-2 | 108

molecular target: T3, GABA A receptor alpha-2/beta-2/gamma-2 (Rattus norvegicus) (UniProt P18508+P23576+P63138); assay: Agonist activity at rat GABAA alpha2beta3gamma2 receptor expressed in Xenopus oocytes assessed as stimulation of GABA-induced chloride current at 1 uM incubated 30 secs prior to GABA induction measured after 15 mins by two-electrode voltage clamp assay relative to control; format: cell-based; conditions: Oocyte; in short: as §4

Compound | Activity [%]
C#Cc1ccc2c(c1)C(c1ccccc1F)=NCc1c(-c3nc(C(C)C)no3)ncn1-2 | 225
C#Cc1ccc2c(c1)C(c1ccccc1)=NCc1c(-c3nc(C(C)C)no3)ncn1-2 | 281

molecular target: T1, GABA A receptor alpha-5/beta-3/gamma-2 (Rattus norvegicus); assay: Agonist activity at rat GABAA alpha5beta3gamma2 receptor expressed in Xenopus oocytes assessed as stimulation of GABA-induced chloride current at 1 uM incubated 30 secs prior to GABA induction measured after 15 mins by two-electrode voltage clamp assay relative to control; format: cell-based; conditions: Oocyte; in short: as §4

Compound | Activity [%]
C#Cc1ccc2c(c1)C(c1ccccc1F)=NCc1c(-c3nc(C(C)C)no3)ncn1-2 | 331
C#Cc1ccc2c(c1)C(c1ccccc1)=NCc1c(-c3nc(C(C)C)no3)ncn1-2 | 291

molecular target: T3, GABA A receptor alpha-2/beta-2/gamma-2 (Rattus norvegicus); assay: Agonist activity at rat GABAA alpha2beta3gamma2 receptor expressed in Xenopus oocytes assessed as stimulation of GABA-induced chloride current at 100 nM incubated 30 secs prior to GABA induction measured after 15 mins by two-electrode voltage clamp assay relative to control; format: cell-based; conditions: Oocyte; in short: as §4

Compound | Activity [%]
C#Cc1ccc2c(c1)C(c1ccccc1F)=NCc1c(-c3nc(C(C)C)no3)ncn1-2 | 154
C#Cc1ccc2c(c1)C(c1ccccc1)=NCc1c(-c3nc(C(C)C)no3)ncn1-2 | 160

molecular target: Gamma-aminobutyric acid receptor subunit alpha-3 (Rattus norvegicus) (UniProt P20236); assay: Agonist activity at rat GABAA alpha3beta3gamma2 receptor expressed in Xenopus oocytes assessed as stimulation of GABA-induced chloride current at 1 uM incubated 30 secs prior to GABA induction measured after 15 mins by two-electrode voltage clamp assay relative to control; format: cell-based; conditions: Oocyte; in short: as §4
Sequence (P20236 whole entry): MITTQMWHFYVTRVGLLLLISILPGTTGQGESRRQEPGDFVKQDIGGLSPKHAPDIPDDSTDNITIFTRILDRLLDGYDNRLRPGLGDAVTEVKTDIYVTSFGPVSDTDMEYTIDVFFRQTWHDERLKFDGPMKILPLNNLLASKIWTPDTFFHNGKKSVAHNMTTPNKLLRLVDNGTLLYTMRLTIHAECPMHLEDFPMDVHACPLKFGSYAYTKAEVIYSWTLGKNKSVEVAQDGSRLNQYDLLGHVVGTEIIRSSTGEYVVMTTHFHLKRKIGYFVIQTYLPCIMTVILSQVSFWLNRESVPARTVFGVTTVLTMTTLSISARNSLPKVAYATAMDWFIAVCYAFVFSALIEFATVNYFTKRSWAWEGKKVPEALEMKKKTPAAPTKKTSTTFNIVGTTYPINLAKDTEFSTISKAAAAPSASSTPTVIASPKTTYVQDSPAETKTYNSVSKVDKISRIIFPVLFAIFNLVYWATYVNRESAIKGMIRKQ

Compound | Activity [%]
C#Cc1ccc2c(c1)C(c1ccccc1F)=NCc1c(-c3nc(C(C)C)no3)ncn1-2 | 460
C#Cc1ccc2c(c1)C(c1ccccc1)=NCc1c(-c3nc(C(C)C)no3)ncn1-2 | 381

molecular target: Gamma-aminobutyric acid receptor subunit alpha-3 (Rattus norvegicus) (UniProt P20236); assay: Agonist activity at rat GABAA alpha3beta3gamma2 receptor expressed in Xenopus oocytes assessed as stimulation of GABA-induced chloride current at 100 nM incubated 30 secs prior to GABA induction measured after 15 mins by two-electrode voltage clamp assay relative to control; format: cell-based; conditions: Oocyte; in short: as §4

Compound | Activity [%]
C#Cc1ccc2c(c1)C(c1ccccc1F)=NCc1c(-c3nc(C(C)C)no3)ncn1-2 | 226
C#Cc1ccc2c(c1)C(c1ccccc1)=NCc1c(-c3nc(C(C)C)no3)ncn1-2 | 195
